The list is not random: actives were taken first. Their share in the collection is about 2.2%.
HKDC1 inh – HKDC1 (human) hexokinase inhibition | Q2TB90 | recombinant HKDC1, G6PDH/diaphorase resazurin coupled fluorescence | inhibition, % at 20 µM | 0.16% of 340,000 active | AID 493160;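 active = inhibition above about 35% when tested at 20 µM, limit read from the data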;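 note: plate controls were DMSO wells with enzyme for no effect and DMSO wells lacking enzyme for full effect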
Target sequence (Q2TB90 whole entry, looked up): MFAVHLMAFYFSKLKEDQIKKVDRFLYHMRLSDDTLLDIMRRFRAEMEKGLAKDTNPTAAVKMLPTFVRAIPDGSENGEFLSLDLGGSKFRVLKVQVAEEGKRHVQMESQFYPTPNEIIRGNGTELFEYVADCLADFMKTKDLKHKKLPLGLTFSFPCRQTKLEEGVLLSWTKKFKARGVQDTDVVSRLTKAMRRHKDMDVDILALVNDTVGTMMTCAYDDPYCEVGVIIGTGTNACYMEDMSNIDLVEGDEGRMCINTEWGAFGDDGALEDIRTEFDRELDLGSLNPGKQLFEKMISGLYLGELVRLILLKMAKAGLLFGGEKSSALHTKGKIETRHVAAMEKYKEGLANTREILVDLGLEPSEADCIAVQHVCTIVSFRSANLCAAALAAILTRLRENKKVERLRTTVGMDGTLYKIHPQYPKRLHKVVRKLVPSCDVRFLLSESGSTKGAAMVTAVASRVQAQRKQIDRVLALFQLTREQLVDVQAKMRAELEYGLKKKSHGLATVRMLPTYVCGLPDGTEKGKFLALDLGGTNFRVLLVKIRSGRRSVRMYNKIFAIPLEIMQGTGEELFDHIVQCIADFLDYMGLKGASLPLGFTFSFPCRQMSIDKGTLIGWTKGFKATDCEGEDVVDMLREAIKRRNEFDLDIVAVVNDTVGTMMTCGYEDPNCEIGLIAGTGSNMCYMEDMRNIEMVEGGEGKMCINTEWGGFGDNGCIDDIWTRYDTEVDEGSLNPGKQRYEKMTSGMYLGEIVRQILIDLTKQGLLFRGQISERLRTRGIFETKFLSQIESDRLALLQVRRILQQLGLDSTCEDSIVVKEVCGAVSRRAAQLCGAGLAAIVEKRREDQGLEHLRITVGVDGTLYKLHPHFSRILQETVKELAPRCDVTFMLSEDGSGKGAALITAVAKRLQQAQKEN
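Assay system – recombinant HKDC1 (HK5) hexokinase enzyme, produced in-house · Input – HKDC1 at 5 µg/mL · Reagent – glucose plus 1 mM ATP as hexokinase substrates · Timing – 90 min reaction incubation at room temperature, dark · Measured by – G6PDH/diaphorase-coupled fluorescence, 1 mM NADP, 100 µM resazurin, 525/613 nm · Benchmarks – DMSO-enzyme wells negative, buffer-substituted wells positive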
Exocytosis inh – blocks lytic granule exocytosis. inhibition, % at 10 µM. 0.66% of 360,000 active. TALL-104 LAMP-1 surface exposure, flow cytometry; cells stimulated with thapsigargin and PMA;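 active = inhibition above about 55%, limit read from the data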
ABHD5-PLIN5 inh – inhibitors of human ABHD5-perilipin-5 interaction; Q00G26+Q8WTS1; Split G. princeps luciferase complementation, luminescence, 4 h; inhibition, % at 4 µM; 0.78% of 360,000 active; AID 602281;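 active = inhibition above the mean inhibition across every tested compound plus 3 SD, cut at about 22% in these data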;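 note: 0% = DMSO only wells and the 100% control is not disclosed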
PfG6PD inh – PfG6PD (Plasmodium falciparum) enzyme inhibition | PfGluPho enzyme, NADPH resazurin-diaphorase fluorescence | inhibition, % at 20 µM | 0.78% of 350,000 active | AID 504690;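 active = inhibition reaching at least a set limit at 20 µM in the primary screen, cut at about 59% in these data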;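 note: 0% = DMSO wells with substrate and 100% = DMSO wells lacking glucose-6-phosphate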
HKDC1 act conf2 – confirmation of human HKDC1 activators | inhibition, % at 20 µM | shares compounds with HKDC1 inh | 14% of 740 active | recombinant HKDC1, G6PDH/diaphorase resazurin fluorescence; active compounds read low;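 active = inhibition at or below a set negative limit, negative inhibition meaning the enzyme was activated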
* hit, by the source's call; . = no result shown.

SMILES	HKDC1 inh	Exocytosis inh	ABHD5-PLIN5 inh	PfG6PD inh	HKDC1 act conf2
Cc1cccc2c(N=NC(=O)c3ccc(NS(=O)(=O)c4cccs4)cc3)c(O)[nH]c12	36.0*	-0.3	3.1	58.9	63.2
O=C(Sc1nnc(-c2ccccc2)o1)N1c2ccccc2Sc2ccccc21	37.2*	4.1	-2.2	27.3	-8.9
CCCc1nc2c(c(=O)c3ccccc3n2C)c(=O)n1-c1ccc(F)cc1	51.1*	-2.4	5.1	48.5	58.5
CCN(Cc1ccccc1)C1CCN(Cc2ccc(SC)cc2)CC1	-3.2	-0.4	-2.3	-1.5	.
COc1ccc(C(=O)Nc2ccc(S(=O)(=O)N3CCOCC3)cc2)cc1[N+](=O)[O-]	-2.4	-1.0	0.4	-3.0	.
O=C(NN1CCOCC1)c1ccc(Cl)c([N+](=O)[O-])c1	36.5*	3.9	-4.2	5.3	-33.6
COc1cccc(-c2nc(C(=O)NCC3CCCO3)cc3c2[nH]c2ccccc23)c1 (configuration not stated)	1.6	1.3	-6.4	30.1	.
O=C1NC(=O)C2(CCCCCC2)N1	1.9	1.6	-6.8	0.7	.
CCC(c1ccccc1)C(CC)c1cc(O)c(O)c(O)c1 (configuration not stated)	42.4*	-9.2	-10.2	38.5	35.8
S=C(Nc1ccc(Cl)cc1)c1nc2ccccc2s1	-4.5	-3.9	-2.2	-1.0	.
CCOc1ccc(C(=O)N2CCCCCC2)cc1	-10.7	1.0	-1.9	-4.0	.
O=C(O)C1Nc2c(O)cc(Cl)c([N+](=O)[O-])c2C2C=CCC12 (configuration not stated)	31.7	-1.1	14.4	1.8	31.4
COc1cc(CC(=O)NC2CCCc3ccccc32)cc(OC)c1OC (configuration not stated)	-10.0	60.4*	-4.7	5.3	.
O=C1c2cccc3c([N+](=O)[O-])ccc(c23)C(=O)N1CCc1ccccn1	-1.4	19.1	0.0	30.9	.
CC(=O)NC(Cc1ccccc1)C(=O)N1CCN(C(=O)c2ccco2)CC1 (configuration not stated)	-4.6	0.8	7.2	-8.9	.
CSc1nc(N)nc2c1ncn2CC(=O)N[C@H](C)c1cccc2ccccc12	-55.5	5.0	8.7	-66.8	-73.5*
Cc1ccc(C2C3=C(CC(C)(C)CC3=O)NC3=C2C(=O)c2ccccc23)cc1 (configuration not stated)	16.1	7.0	20.4	36.0	.
Cc1nc2c(c(=O)c3ccccc3n2C)c(=O)n1-c1ccc(F)cc1	51.4*	1.5	7.9	41.0	52.9
O=C(CCN1C(=O)/C(=C/c2ccccc2)SC1=S)N1CCCCCC1	-0.5	3.0	-11.6	-13.1	.
CCOc1ccc(C(=O)Nc2sc3c(c2C(=O)OC)CC(C)(C)NC3(C)C)cc1	-3.4	21.1	2.8	8.8	.
CSCCC(NC(=O)c1ccc([N+](=O)[O-])cc1Cl)C(=O)OC(C)C(=O)NCc1ccco1 (configuration not stated)	1.0	-2.9	4.5	-11.7	.
CCC1CSC(=Nc2ccc(C)cc2)N1C(=O)CN1C(=O)NC2(CCCC2)C1=O (configuration not stated)	7.1	14.9	2.4	13.8	.
CN(C)S(=O)(=O)c1cccc(C(=O)Nc2ccccc2C(=O)NC2CC2)c1	-6.3	-3.7	0.3	-0.9	.
Cc1cn(CC(=O)NCCN2CCOCC2)c(=O)[nH]c1=O	-4.2	-0.1	0.6	0.8	.
CC(C)c1cn(C2OC(COC(=O)c3ccccc3)C(OC(=O)c3ccccc3)C2OC(=O)c2ccccc2)c(=O)[nH]c1=O (configuration not stated)	2.7	1.1	6.8	8.6	.
SMILES	HKDC1 inh	Exocytosis inh	ABHD5-PLIN5 inh	PfG6PD inh	HKDC1 act conf2
COc1ccc(CN2C(=O)c3cccnc3C2O)cc1 (configuration not stated)	40.9*	1.3	6.2	13.5	35.8
Cc1ccc(C)c(-n2nnnc2Sc2nnnn2-c2ccccc2)c1	47.1*	5.0	18.2	-4.7	38.7
COc1ccc(S(=O)(=O)N(Cc2ccccc2)c2ccccc2C(=O)Nc2ccccc2C(=O)NCc2ccco2)cc1	1.5	1.0	8.9	-3.4	.
O=C(COC(=O)c1cncc(Br)c1)NCC12CC3CC(CC(C3)C1)C2	0.0	-4.2	10.2	7.3	.
Cc1cc(C)nc(Nc2n[nH]c(-c3ccc(C(C)(C)C)cc3)n2)n1	-51.1	0.9	-1.3	-30.5	-20.6
O=C(CSc1nnc(CCCN2C(=O)c3cccc4cccc(c34)C2=O)n1-c1ccccc1)N1CCN(CCO)CC1	42.4*	-0.5	9.5	4.3	47.6
N=c1c(C(=O)NC2CCCC2)cc2c(=O)n3ccccc3nc2n1Cc1ccccc1	0.5	2.5	12.2	26.6	.
CN(C)C(=O)CCc1nc2sc3c(c2c(=O)[nH]1)CCCC3	7.9	1.8	4.1	-17.6	.
Cc1onc(C(=O)Nc2ccc(OC(F)(F)F)cc2)c1[N+](=O)[O-]	79.1*	2.1	-6.9	12.2	-14.9
CCOc1ccc(C2C(C(=O)c3cccs3)=C(O)C(=O)N2CCN2CCOCC2)cc1 (configuration not stated)	-3.1	-4.0	-2.6	6.2	.
COc1ccc(CCNC(=O)/C(C#N)=C2\N=C(NC(=O)c3ccco3)c3ccccc32)cc1	0.3	83.5*	1.3	19.9	.
COc1ccc(CC(=O)N(Cc2ccccc2)c2ccc(C)cc2)cc1S(=O)(=O)N1CCOCC1	32.9	-2.4	-4.6	8.6	-30.3
COc1ccc(S(=O)(=O)Nc2ccc3c(c2)OCO3)cc1	1.9	1.5	3.0	3.6	.
CCNC(=O)N(C)C[C@H]1N[C@@](CC)(C(=O)OC)[C@H]2C(=O)N(Cc3ccccc3)C(=O)[C@@H]12	-4.8	1.0	-0.9	-8.8	.
CCOc1cccc(-c2cc(NCCc3ccccn3)n3nccc3n2)c1	.	-3.1	-8.0	.	.
CCOC(=O)C1=C(C)NC(C)=C(C(=O)OC)C1c1cccc([N+](=O)[O-])c1 (configuration not stated)	2.6	-4.7	-8.1	12.8	.
CCCCC(CC)CN=C(N)NC(N)=NCCCCCCN=C(N)NC(N)=NCC(CC)CCCC (configuration not stated)	41.6*	19.1	16.2	41.4	45.9
FC(F)(F)c1ccccc1Cc1c(-c2ccco2)nc2ccc(Br)cn12	.	10.9	33.5*	.	.
COc1ccc(OC)c(CN2C(=O)CN(S(C)(=O)=O)CC2(C)C(=O)Nc2c(C)cccc2C)c1 (configuration not stated)	.	-4.2	0.3	.	.
Cc1ccc(S(=O)(=O)NC(C)C(=O)NC(C)c2cccs2)cc1 (configuration not stated)	-4.4	-4.1	3.3	-1.7	.
O=c1[nH][nH]c2c(N=Cc3ccccc3O)ccc(F)c12	37.7*	-10.9	-4.9	53.8	24.6
Cc1ccc(CN2CCN(C3CCOCC3)CC2CCO)cc1 (configuration not stated)	-0.8	0.7	0.6	-8.6	.
O=c1c(-c2ccc(Cl)cc2)cnc2n1CCS2	-12.3	0.1	-4.8	1.6	.
O=C1OC2(CCCCC2)OC(=O)C1=CNc1ccc2c(c1)OCO2	-2.2	4.9	-8.7	19.0	.
CC(C)(C)c1ccc(-c2csc(NNC3=NCCCCC3)n2)cc1	-61.2	-1.0	-26.3	24.1	-39.4*
COc1cc(OC)c(OC)cc1CCC(C)NCCC(c1ccccc1)c1ccccc1 (configuration not stated)	81.0*	7.4	15.6	17.9	-23.9
